# Assay outcomes deposited in PubChem BioAssay by several laboratories.
# HUVEC inhibit = human endothelial cell proliferation inhibition | viability, % at 10 µM (by protocol) | HUVEC proliferation, CellTiter-Glo luminescence, 72 h; hits give low values | 86,000 compounds, 1.1% hits | AID 648;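 active means viability at or below 30%; inactive means viability above 30%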
# Jurkat viability = cytotoxicity toward Jurkat cells; inhibition, % at 4 µM; 56,000 compounds, 1.2% hits; Jurkat E6.1 viability, ATP luminescence, 48 h;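 active means inhibition above the mean inhibition of all tested compounds plus 3 SD, cut at about 28% in these data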
# H69AR growth 86K = blocks growth of human H69AR lung tumor cells; H69AR lung tumor viability, ATP luminescence, 72 h; hits give low values; viability, % at 10 µM; 85,000 compounds, 6% hits; AID 598;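 active means viability at or below 40%; inactive means viability above 40%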;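 further: multidrug resistant small cell line overexpressing MRP-1 efflux transporter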
# Lung fibro prol = blocks proliferation of human lung fibroblasts; LL 47 human lung fibroblast viability, ATP luminescence; hits give low values; viability, % at 10 µM; 85,000 compounds, 1.1% hits; AID 719;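 active means viability at or below 50% in the single dose screen; inactive means viability above 50%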;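 further: compound exposure lasted 72 h before the ATP readout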
#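 Material: human lung fibroblast line LL 47, low passage; Evaluation: viability percentage against median untreated-cell control; Buffer or medium: 15% FBS in IMEM; Incubation: 72 h compound exposure at 37 °C after overnight plating; Dosing: 0.1% DMSO in all compound wells; Measured by: CellTiter-Glo luminescence.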
# Hits are given with their value; i = inactive; nt = no result given; ! = repeats disagree. Sampled rows, rich in hits. Any-hit rate of the full collection: about 6.4%.
SMILES,HUVEC inhibit,Jurkat viability,H69AR growth 86K,Lung fibro prol
O=C(c1ccc([N+](=O)[O-])cc1)N(Cc1ccc(Br)cc1)N1C(=O)CCCC1=O,i,nt,i,i
CC(C(=O)NCc1ccco1)n1nc(-c2ccccc2)c2cc(Cl)ccc21 (configuration not stated),i,i,35.2,i
Cn1ncc(N=Cc2ccccc2O)c1C(=O)Nc1ccccc1,i,nt,36.8,i
Cn1c(=O)[nH]c(=O)c2c1nc(CN1CCN(c3cccc(Cl)c3)CC1)n2Cc1ccccc1Cl,i,i,11.8,i
Nc1nc(Sc2ccc(C(F)(F)F)cc2[N+](=O)[O-])n[nH]1,i,nt,i,i
CCOc1ccc(-c2cc(CCCC(=O)Nc3cccc(OC)c3)no2)cc1,i,90.6,22.8,i
COc1ccc(Cl)cc1NC(=O)C1CCCO1 (configuration not stated),i,i,i,i
Cc1ccc(S(=O)(=O)Cn2nnnc2C(C(C)C)N2CCN(c3nc4ccccc4s3)CC2)cc1 (configuration not stated),i,nt,27,i
Cc1ccc(CN(CC2CCCO2)C(=O)CN2C(=O)C(C(C)C)Oc3ccccc32)o1 (configuration not stated),i,i,38,i
CCN(CC)C(=O)c1ccc(S(=O)(=O)N2CCC(c3nc4ccccc4s3)CC2)cc1,i,nt,i,i
CC(=O)Nc1ccccc1O,i,nt,i,i
COCCCn1c(N)c(-c2nc3ccccc3n2C)c2nc3ccccc3nc21,i,nt,i,i
O=C(Nc1ccccc1Cl)C1CCCN(S(=O)(=O)c2ccc(F)cc2)C1 (configuration not stated),i,nt,i,i
c1ccc2c(c1)[nH]c1c(N3CCC4(CC3)OCCO4)ncnc12,i,nt,39.5,i
COC(=O)C1=C(C)OC(N)=C(C#N)C1c1c(C)nn(-c2ccccc2)c1Cl (configuration not stated),i,nt,39,i
COc1cc(C#CC#CCN2CCCCC2)ccc1O,i,i,3.6,i
COc1ccc(OC)c(C(=O)CSc2nnc(Cc3cccs3)n2CCc2ccccc2)c1,i,nt,i,i
Cc1oc(-c2ccccc2F)nc1CS(=O)(=O)CC(=O)N1CCN(c2ccccc2)CC1,i,nt,i,i
O=C(O)C1CC(=O)N(c2ccc(OCc3ccccc3)cc2)C1 (configuration not stated),i,nt,i,i
O=C(NCC(=O)N(Cc1cccs1)C(C(=O)NC1CCCC1)c1ccco1)c1cccs1 (configuration not stated),i,i,i,i
Cc1ccc(S(=O)(=O)c2c(COC(=O)c3ccccc3Cl)c(-c3ccccc3)nn2C)cc1,i,nt,i,i
CCN(CC)S(=O)(=O)c1ccc2oc(C(=O)NCc3ccc(C)cc3)c(C)c2c1,i,nt,38.3,i
Cc1csc(OCc2ccc(C#N)cc2)n1,i,i,i,i
CCc1ccccc1NC(=O)CN1CCC(NC(=O)COC)CC1,i,i,i,i
COC(=O)C1=C(O)/C(=C\c2ccc(CNC(=O)C(=O)Nc3ccc(C)c(C)c3)o2)N=C1C,19.0,nt,39.9,i
SMILES,HUVEC inhibit,Jurkat viability,H69AR growth 86K,Lung fibro prol
CCOC(=O)C1=C(O)/C(=C/c2cn(CC(=O)N3CCCC3)c3ccccc23)SC1=Nc1ccccc1,i,nt,11.5,i
CCN(CC)c1ccc(NC(=O)COc2ccc(C)cc2)cc1,i,i,i,i
COC(=O)CSc1nnc(CNC(=O)c2cccs2)n1-c1cc(OC)ccc1OC,i,i,i,i
COc1ccc2nc(NC(=O)CN(c3ccc(C)cc3)S(=O)(=O)c3c(C)nn(C)c3C)sc2c1,i,i,i,i
COC(=O)C1=C(C(=O)OC)SC(=C2C(=S)C(C)(C)N(C(=O)CC(C)C)c3ccccc32)S1,i,nt,17,i
COc1ccc(C2=NOC(C(=O)NCc3cccs3)C2)cc1 (configuration not stated),i,nt,i,i
CC(C)c1cc(C(=O)Nc2sc3c(c2C#N)CCC3)no1,i,69,26,i
CC1(C)C=C(c2ccc(O)cc2)CC(C)(C)N1,i,i,i,nt
COc1ccc(-c2nn(C)c(=O)c3ccccc23)cc1NC(=O)Cn1nc(C)c2ccccc2c1=O,i,i,3.3,i
CCCc1ccc(OCCNC(=O)CC)cc1,i,i,i,i
COc1ccccc1C1C=C(c2ccccc2)Nc2nnnn21 (configuration not stated),i,79.6,10.6,i
CCOC(=O)c1c(-c2ccccc2)oc2ccc(O)c(CN(C)C)c12,i,nt,10,i
C=CCN(CC=C)S(=O)(=O)c1ccc2nc(NC(=O)C(C)C)sc2c1,26,72,14,i
O=C(Oc1ccc(F)cc1C(=O)/C=C/c1cccs1)c1cccc([N+](=O)[O-])c1,i,nt,3.0,i
Cn1c(C(=O)NC2CCCCC2)cc2c(=O)n(C)c3ccccc3c21,i,i,11,i
COc1cccc(-c2nnc(NC(C)=O)o2)c1,i,i,i,i
Cc1cc(NC(=O)CSc2nc(-c3ccco3)cc(C(F)(F)F)n2)no1,nt,59.4,nt,nt
Cc1cc(Cl)ccc1OCc1n[nH]c(=S)n1C1CCCCC1,i,nt,i,i
